# A selection: hits, their analogues and other compounds. The true share with any hit is near 5.3%.
# Rev-RRE block = HIV-1 Rev-RRE binding inhibitors, primary screen, biochemical, FRET, protein-RNA interaction; Rev peptide-RRE RNA binding; actives 0.79% (n = 97,000); P05866; inhibition, % at 8 µM; AID 704, 2007;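 active = inhibition above the screen-wide mean plus 3 SD, cut at about 35% in these data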;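 also: 0% = median DMSO wells and 100% = median Neomycin B control wells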
#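 Test system: Cy5-tagged RRE RNA duplex with fluorescein-tagged Rev peptide | Read-out: % inhibition of FRET ratio versus controls | Probe or stimulus: Labelled Rev peptide | Incubation: 5 min RNA-compound premix plus 15 min binding step, 25 °C | Technique: FRET fluorescence readout | Benchmarks: DMSO low control, neomycin B high control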
# PLK1 kinase inh = human PLK1 kinase inhibitors, primary screen, biochemical, TR-FRET; recombinant PLK1 kinase, TR-FRET peptide phosphorylation; inhibition, % at 10 µM; actives 0.53% (n = 97,000); AID 619, 2007;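 active = inhibition of 50% or more in the single-concentration screen; inactive = inhibition below 50%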;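 also: 0% = DMSO max control and 100% = H-89 dihydrochloride min control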
# FAK blocker = FAK kinase inhibitors, primary screen, biochemical; inhibition, %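 (tested at 7 µM)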; Focal adhesion kinase 1 (Homo sapiens), Q05397; AID 727, 2007; actives 0.84% (n = 97,000); biochemical FAK kinase activity assay;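 also: 0% = DMSO and 100% = reference compound high control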
# EphB4 ephrin blk = EphB4-ephrin-B2 interaction antagonists, primary screen, biochemical, TNYL-RAW peptide probe, fluorescence polarization; Ephrin type-B receptor 4 (Homo sapiens), P54760; EphB4 LBD / TNYL-RAW-Alexa532 peptide; inhibition, % at 7 µM; actives 0.15% (n = 97,000);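 active = inhibition above the screen-wide mean inhibition plus 3 SD, cut at about 15% in these data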;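 also: 0% = DMSO wells and 100% = excess unlabeled TNYL-RAW peptide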
# Target sequence (P54760 whole entry, looked up, the tested form may be a part): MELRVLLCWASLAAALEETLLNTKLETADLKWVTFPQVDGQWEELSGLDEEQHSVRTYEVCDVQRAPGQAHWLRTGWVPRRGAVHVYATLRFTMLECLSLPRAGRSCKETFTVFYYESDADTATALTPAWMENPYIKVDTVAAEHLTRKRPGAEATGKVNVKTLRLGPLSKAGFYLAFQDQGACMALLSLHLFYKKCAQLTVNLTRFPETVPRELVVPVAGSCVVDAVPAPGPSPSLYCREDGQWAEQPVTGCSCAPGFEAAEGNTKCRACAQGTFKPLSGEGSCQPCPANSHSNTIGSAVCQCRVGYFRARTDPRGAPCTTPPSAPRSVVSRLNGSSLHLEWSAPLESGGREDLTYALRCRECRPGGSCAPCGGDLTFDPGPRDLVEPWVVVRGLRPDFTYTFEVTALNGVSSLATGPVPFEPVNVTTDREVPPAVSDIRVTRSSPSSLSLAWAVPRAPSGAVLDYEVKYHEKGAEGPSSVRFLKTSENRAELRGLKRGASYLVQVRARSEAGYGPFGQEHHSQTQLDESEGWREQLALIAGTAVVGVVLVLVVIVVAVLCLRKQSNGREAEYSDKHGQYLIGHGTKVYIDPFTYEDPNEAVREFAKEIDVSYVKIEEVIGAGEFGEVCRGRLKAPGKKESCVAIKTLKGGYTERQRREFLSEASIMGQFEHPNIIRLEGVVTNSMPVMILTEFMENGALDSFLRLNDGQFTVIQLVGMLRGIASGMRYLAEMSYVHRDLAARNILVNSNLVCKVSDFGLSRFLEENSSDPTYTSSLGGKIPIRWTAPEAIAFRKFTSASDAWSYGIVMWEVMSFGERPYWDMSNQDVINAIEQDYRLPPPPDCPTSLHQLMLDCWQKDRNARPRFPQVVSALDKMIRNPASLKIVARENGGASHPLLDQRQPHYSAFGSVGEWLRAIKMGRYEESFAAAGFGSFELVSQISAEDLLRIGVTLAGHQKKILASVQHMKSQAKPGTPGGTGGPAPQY
# Cav3 T inh = Cav3.2 calcium influx blockers – cell-based, Fluo-4 calcium fluorescence, FDSS, MLSMR library, primary screen. Cav3.2-expressing cells; hits give low values. AID 449739, 2010. actives 4% (n = 100,000). B-score at 10 µM;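 active = single-dose well whose peak fluorescence ratio is a statistical outlier from its plate by either plate-standardised score or position-corrected B-score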
# Plk1 PBD FP = Plk1 polo box domain binding inhibitors, primary screen, biochemical, fluorescence polarization; Serine/threonine-protein kinase PLK1 (Homo sapiens), P53350; Plk1 PBD phosphopeptide binding; inhibition, %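 (tested at about 20 µM)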; actives 0.13% (n = 97,000); in the data active = inhibition above about 34%, passing the limit was not always enough
# FAK inh conf = FAK kinase inhibitors, retest, confirmation, biochemical. shares compounds with FAK blocker. FAK kinase biochemical inhibition assay. inhibition, % at 7 µM. actives 28% (n = 750). AID 794, 2007
# An asterisk follows results filed as active; i = inactive; / = not tested or not shown; [ ] = another dose, or the depositor's remark. Rule as the data show it, unless noted: active = inhibition above about 19%; inactive = the rest.
SMILES,Rev-RRE block,PLK1 kinase inh,FAK blocker,EphB4 ephrin blk,Cav3 T inh,Plk1 PBD FP,FAK inh conf
COCCNC(=O)C(c1ccc(C)o1)N(C(=O)c1snc(C(N)=O)c1N)c1cccc(C)c1 (centres undefined),1.2,-2.2,20.1*,-0.3,-1.7,-34.6,5.9
COc1ccc(-n2c(=S)[nH]c3cc(C(=O)NCc4ccco4)ccc3c2=O)cc1OC,0.7,-12.6,-0.6,3.0,0.381,-14.6,/
O=C(CC1Sc2ccccc2NC1=O)OC(C(=O)NCCc1ccccc1)c1cccnc1 (centres undefined),1.2,-4.3,33.4*,-4.9,/,i,2.2
O=C(COc1ccc(/C=N/NC(=O)c2cc3ccccc3o2)cc1Br)Nc1ccccc1,-2.0,-9.9,26.1*,-2.1,0.0933,-24.7,35.6*
c1ccc2nc3c(nc2c1)[nH]c1ccccc13,/,/,/,/,0.629,/,/
CCCCn1c(NC(=O)c2ccccc2Cl)c(C#N)c2nc3ccccc3nc21,13.5,-1.8,27.8*,7.0,-8.77*,-17.6,-1.3
Cc1cc(NC(=O)CSc2nc(C(C)C)nc3ccccc23)no1,1.4,0.1,44.8*,8.9,-1.59,-30.6,27.9*
Cc1cc2nnc(SC(C)C#N)n2c2ccccc12 (centres undefined),7.6,6.2,35.1*,-0.8,0.404,13.4,13.9
COc1c(Cl)cc(Cl)cc1C(=O)Nc1ccccc1N1CCN(C(C)=O)CC1,1.5,-6.7,-2.9,0.5,-0.0526,0.8,/
O=C(NNc1ccccc1[N+](=O)[O-])Nc1ccccc1,4.7,-3.0,20.8*,-0.6,0.625,-8.9,17.2
CCOc1ccc(-c2nnc3sc(COc4ccc(Cl)cc4)nn23)cc1,10.6,-3.1,21.0*,-5.6,0.334,-2.8,8.6
Oc1ccc2ccccc2c1C=Nc1ccc(N2CCOCC2)cc1,71.8*[fluorescence artefact?],3.1,46.0*,4.4,-0.502,-32.5,49.4*
O=C(NCc1ccccc1)c1ccc(CN2CCOCC2)cc1,/,/,/,/,-0.239,/,/
CC(C(=O)NC1CCCC1)N(C(=O)CS(=O)CC(=O)Nc1ccc(F)cc1)c1ccc2c(c1)OCCO2 (centres undefined),3.5,-8.4,-2.7,-0.9,0.644,5.6,/
CC(C)CC(c1nnnn1CCc1ccccc1)N1CCC(C(N)=O)CC1 (centres undefined),0.9,-3.2,-1.4,7.7,1.57,-13.2,/
CC(=O)c1ccc(NCC(=O)N2CCN(c3ccccc3)CC2)cc1,1.6,-19.6,19.8*,3.9,/,-16.9,19.2*
c1ccc(CNc2ncnc3sc4c(c23)CCC4)nc1,9.7,-9.8,19.6*,6.5,1.2,-20.8,2.6
Cc1n[nH]c(C)c1-c1nc2ccccc2[nH]1,5.8,2.4,24.2*,2.4,0.03,-4.1,5.6
CC/C(=C\C1CCCCC1)C(NP(=O)(c1ccccc1)c1ccccc1)c1ccccc1 (centres undefined),/,/,/,/,-1.28,/,/
CCC(=O)Nc1nc2nc(-c3ccccc3)cc(-c3ccccc3)n2n1,15.0,-15.8,23.8*,13.4,/,-14.3,7.7
CSc1nc(NCc2ccccc2)c2c3c(sc2n1)CN(C)CC3,13.0,-7.0,21.1*,-7.7,-0.0055,48.3,6.0
CCOc1ccc2nc(NC3=NC(c4ccc(OC)cc4)CC(=O)N3)nc(C)c2c1 (centres undefined),20.1,-5.2,35.8*,4.0,0.265,-3.2,24.6*
O=c1nc2s/c(=C\c3ccco3)c(=O)n2nc1Cc1ccc(F)cc1,-12.0,-18.6,24.4*,3.8,1.02,31.2,4.5
Cn1cnnc1SCC(=O)Nc1sc2c(c1C(N)=O)CCC2,20.7,-4.0,22.8*,-3.6,0.224,-18.0,5.6
CCOc1ccc(C2c3cc(OC)c(OC)cc3CC(=O)N2c2ccc(OC)cc2)cc1 (centres undefined),-1.6,3.0,-0.6,-9.1,-3.14,-5.6,/
SMILES,Rev-RRE block,PLK1 kinase inh,FAK blocker,EphB4 ephrin blk,Cav3 T inh,Plk1 PBD FP,FAK inh conf
O=c1cc(-c2cccc3ccccc23)[nH][nH]1,-0.5,-8.3,23.3*,-1.6,0.78,-9.6,-0.4
Cc1ccc2nsnc2c1S(=O)(=O)N1CCOCC1,1.1,-5.7,1.4,0.5,0.431,-17.5,/
CCCc1nc2sc3ccccc3c(=O)c2c(=O)n1Cc1ccco1,16.2,-3.3,22.1*,6.3,/,-18.5,6.2
CCOC(=O)c1c(-c2ccc(C)cc2)csc1NC(=O)c1cc2ccccc2oc1=O,/,-2.9,/,/,/,/,/
CC(C)Cc1nnc(NC(=O)CSc2ncn[nH]2)s1,6.7,-1.4,0.4,1.7,0.424,-13.6,/
Cc1cc(Cl)ccc1OCC(=O)N1CCCCC1,-0.2,-9.7,4.0,-7.7,-0.0939,-5.0,/
O=[N+]([O-])c1ccc(N2CCCCC2)c(Cl)c1N1CCCCC1,12.7,-4.2,-8.0,-10.4,-0.383,2.9,/
O=C(CN(c1ccc(Cl)c(C(F)(F)F)c1)S(=O)(=O)c1ccccc1)N/N=C/c1cccc2c1OCCO2,4.5,-10.1,0.9,-3.0,/,-8.9,/
CCOC(=O)c1c(NC(=O)c2ccco2)n(C2CCCCC2)c2nc3ccccc3nc12,29.8,-8.2,0.0,-2.8,-2.8,9.3,/
Cc1cc(Nc2ccc(Br)c(C)c2)n2nc(C)nc2n1,/,/,/,/,-0.285,/,/
COc1cc(C(=O)n2nc(C)cc2C)ccc1O,5.5,-8.5,2.6,8.6,1.1,-0.3,/
CCc1nc(SCC(=O)NNC(=O)C2CCCCC2)c2ccccc2n1,-5.0,-8.5,35.5*,-3.8,0.305,1.7,20.2*
COCCn1c(SCc2nc3sc(C(=O)OC)c(C)c3c(=O)[nH]2)nc2ccccc21,21.5,-11.4,0.0,-8.9,0.164,-24.0,/
O=C(CNC(=O)c1ccc([N+](=O)[O-])cc1)N/N=C\c1ccc(OC(=O)c2ccccc2)cc1,2.5,-16.7,24.9*,2.2,-0.535,6.8,11.2
CCOc1ccc2nc(SCC#N)c(C#N)cc2c1,34.4,-2.4,20.1*,0.0,0.52,-16.3,-0.4
COc1ccc(C)cc1NC(=O)CSc1nnc(COc2ccc(C)cc2)n1Cc1ccco1,6.6,11.2,1.6,0.3,-4.01,-15.8,/
Cc1ccc(-n2cc(C(C)(C)C)[nH]c2=S)cc1,0.9,-9.4,1.9,2.0,0.281,-7.1,/
CC(C)CN(C(=O)COC(=O)C1c2ccccc2Oc2ccccc21)C1CCS(=O)(=O)C1 (centres undefined),3.6,-1.5,0.6,-1.0,-1.51,8.2,/
CCSc1ccccc1C(=O)NCc1ccc2c(c1)OCO2,0.2,6.4,-4.2,2.2,1.25,-21.3,/
c1csc(Cc2nn3c(-c4n[nH]c5c4CCC5)nnc3s2)c1,7.7,5.7,27.6*,-5.6,1.29,-15.3,8.2
N#Cc1cccc(NC(=O)CSc2ccc3c4c(cccc24)C(=O)c2ccccc2-3)c1,115.2*[fluorescence artefact?],-20.5,27.3*,8.6,-5.64*,-14.3,21.8*
